Test results from ChEMBL document CHEMBL1128357, “Synthesis and biological properties of water-soluble p-boronophenylalanine derivatives. Relationship between water solubility, cytotoxicity, and cellular uptake” (J Med Chem, 1995).
≈ marks a conversion by molar mass, not a printed value.

Legend:
[1] = Solubility in water at room temperature; assay type: physicochemical; details: read-out: S
Outline: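 Excess boron compound was dissolved, and the undissolved material was removed by membrane filtration. Boron concentration of the saturated solution was measured by ICP-AES. Three replicates, mean ± SE.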

B16 = assay: Cytotoxicity of compound towards B-16 melanoma cells, expressed as survival ratio of cells; assay type: functional, Mus musculus
TIG-1-20 = assay: Cytotoxicity of compound towards TIG-1-20 hybrobrast cells, expressed as survival ratio of cells; assay type: functional, Homo sapiens

Compound | solubility [1] [mM] | Survival ratio (B16) [%] | Survival ratio (TIG-1-20) [%]
NC(Cc1ccc(B(O)O)cc1)C(=O)NC(COC(CO)CO)COC(CO)CO (configuration not stated) | 1200 (≈ 516 mg/mL) | 62 | 73
NC(Cc1ccc(B(O)O)cc1)C(=O)NC(CO)CO (configuration not stated) | 660 (≈ 186 mg/mL) | 60 | 71
NC(Cc1ccc(B(O)O)cc1)C(=O)NCCO (configuration not stated) | 600 (≈ 151 mg/mL) | 60 | 66
NC(Cc1ccc(B(O)O)cc1)C(=O)O (configuration not stated) | 7.7 (≈ 1.61 mg/mL) | 20 | 20
